High-throughput results: PubChem BioAssay, Sanford-Burnham Center for Chemical Genomics
DNMT1 block – DNMT1 (human) enzyme inhibition; AID 588458; DNMT1 molecular beacon, Hinp1I cleavage, fluorescence; 360,000 tested, 0.83% active; inhibition (reported as % activation of signal), % at 10 µM; in the data active = inhibition above about 50%
CSN inh – blocks human CSN-mediated cullin deneddylation | Q92905 | Purified CSN, SCF-Nedd8-OG deneddylation, fluorescence polarization | inhibition, % at 12.5 µM | 360,000 tested, 0.38% active | AID 651999;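 active = pattern-corrected inhibition above about 35%, with an unprinted fluorescence ratio check between 0.5 and 1.5, limit read from the data, passing the limit was not always enough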;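 note: 0% = enzyme with substrate and 100% = substrate without enzyme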
Target sequence (Q92905 whole entry, looked up, one chain of several): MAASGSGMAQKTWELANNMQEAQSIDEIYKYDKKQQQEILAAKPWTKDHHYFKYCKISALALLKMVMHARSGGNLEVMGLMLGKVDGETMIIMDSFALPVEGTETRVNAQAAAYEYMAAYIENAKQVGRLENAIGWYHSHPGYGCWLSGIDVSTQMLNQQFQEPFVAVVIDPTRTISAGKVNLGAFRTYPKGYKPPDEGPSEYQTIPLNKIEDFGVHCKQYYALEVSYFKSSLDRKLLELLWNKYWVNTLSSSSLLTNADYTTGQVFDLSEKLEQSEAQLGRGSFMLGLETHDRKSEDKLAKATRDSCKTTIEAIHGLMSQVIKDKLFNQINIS
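Test system: purified human Csn5 enzyme expressed in HEK293T cells. Amount: 0.24 nM enzyme. Reagent: SCFSkp2-Nedd8OG substrate at 10 nM final. Schedule: 90 min incubation of compound, enzyme and substrate at room temperature. Detection: fluorescence polarization. Read-out: % inhibition of substrate cleavage by Csn5.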
SUMO1-SIM PPI – SUMO1-SIM interaction modulation; P63165; SUMO1 binding to a labelled peptide, TR-FRET, 1 h; inhibition, % at 20 µM; 360,000 tested, 0.33% active; in the data active = inhibition above about 37%
STEP block – STEP (human) phosphatase inhibition; 360,000 tested, 0.25% active; AID 588621; inhibition, % at 20 µM; recombinant STEP, OMFP fluorogenic substrate, fluorescence; P54829;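 active = inhibition at 20 µM, scaled per plate between control wells, above about 37%, limit read from the data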;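 note: 0% = DMSO with enzyme and substrate and 100% = substrate only without enzyme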
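System: STEP phosphatase, cell-free reaction; Buffer or medium: Bis-Tris pH 6.0 buffer with DTT, detergent; Incubation: 20 min at room temperature, dark; Measured by: fluorescence, 480/540 nm.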
Scp1 inh – inhibitors of human Scp-1 phosphatase | Q9GZU7 | Recombinant Scp1, phosphopeptide, malachite green phosphate absorbance | inhibition, % at 20 µM | 340,000 tested, 0.88% active;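 active = inhibition above about 50% at 20 µM, limit read from the data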;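 note: plate controls were DMSO wells with enzyme for no effect and wells lacking enzyme for full effect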
Target sequence (Q9GZU7 76-261 limits assumed): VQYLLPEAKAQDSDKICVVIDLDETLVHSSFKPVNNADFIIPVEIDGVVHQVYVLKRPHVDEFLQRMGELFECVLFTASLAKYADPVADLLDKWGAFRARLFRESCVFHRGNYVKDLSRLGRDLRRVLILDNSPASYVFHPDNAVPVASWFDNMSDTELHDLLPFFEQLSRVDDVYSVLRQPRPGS
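Test system: SCP-1 phosphatase catalytic domain, residues 76-261 | Compound dosing: One concentration, 20 µM, with 1.0% DMSO | Schedule: 45 min room-temperature reaction, 5 min colour, 30 min stabiliser | Detection: Absorbance at 630 nm | Read-out basis: % inhibition of SCP-1 phosphate liberation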
LMPTP inh – LMPTP (human) inhibition; P24666; recombinant LMPTP-A, OMFP fluorogenic substrate, fluorescence intensity; inhibition, % at 20 µM; 360,000 tested, 0.22% active; AID 651560;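 active = compounds that cut the enzyme signal by at least half of the control window in the single-dose screen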;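 note: plate controls were DMSO wells with enzyme plus substrate for no effect and substrate without enzyme for full effect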
Target sequence (P24666 whole entry, looked up): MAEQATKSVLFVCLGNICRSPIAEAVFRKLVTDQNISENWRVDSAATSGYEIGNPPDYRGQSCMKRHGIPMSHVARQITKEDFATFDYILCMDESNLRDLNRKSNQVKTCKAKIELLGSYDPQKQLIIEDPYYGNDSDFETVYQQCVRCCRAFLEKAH
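Test system: LMPTP-A phosphatase enzyme; input: 0.625 nM LMPTP-A final; reagent: OMFP substrate, 400 µM final; compound dosing: 20 µM single dose, 3% DMSO; incubation: 50 min dark incubation at room temperature; measured by: endpoint fluorescence intensity from OMFP dephosphorylation; measure: % inhibition relative to no-enzyme and uninhibited control wells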
DNMT1 inh conf – confirmation of human DNMT1 inhibitors; shares compounds with DNMT1 block; DNMT1 molecular beacon HinP1I cleavage, fluorescence; inhibition, % at 10 µM; 2,300 tested, 8% active; AID 602385;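 active = average inhibition of at least 30% in the single-concentration confirmation test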
Beacon interf – counter-screen for DNMT1 inhibitors: spectral interference; activation (fluorescence interference), % at 10 µM; 2,300 tested, 1% active; DNMT1 molecular beacon spectral interference counterscreen, fluorescence 485/520; shares compounds with DNMT1 block;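 active = activation of at least 30% at 10 µM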;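 note: DNMT1 catalytic domain with a HinP1I cleavage step and a FAM/dabcyl DNA beacon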
An asterisk follows results filed as active; · = not tested or not shown. An excerpt weighted towards active compounds, which were near 2% of everything screened.

SMILES | DNMT1 block | CSN inh | SUMO1-SIM PPI | STEP block | Scp1 inh | LMPTP inh | DNMT1 inh conf | Beacon interf
O=C(Cn1c(=O)oc2ccccc21)Nc1nc(-c2ccc(Br)cc2)cs1 | 44.3 | -12.1 | -3.2 | 0.9 | -0.2 | -0.2 | -0.9 | -0.4
CCOc1cccc(C(=O)NC(=S)Nc2ccc(N3CCCC3)cc2)c1 | 71.7* | 9.7 | -7.1 | 11.0 | 6.8 | 5.0 | 1.4 | 1.6
O=C(CNCc1ccccc1)NCCCN1CCCC1=O | -1.1 | 0.0 | 9.0 | -0.7 | -9.1 | -2.4 | · | ·
O=C(CSc1nc2ccccc2[nH]1)N1CCCCC1 | 4.7 | -0.2 | -2.3 | 0.4 | 6.0 | -0.9 | · | ·
Cc1c(C(=O)O)sc2nc(/C=C/c3ccccc3OC(F)F)[nH]c(=O)c12 | 1.9 | 3.5 | -3.1 | 9.0 | 39.0 | 3.8 | · | ·
Cc1ccc(-n2nc3ccc(NC(=O)c4cccc([N+](=O)[O-])c4C)cc3n2)cc1 | 62.8* | -0.9 | -1.2 | 0.6 | -1.2 | 2.4 | 3.6 | 2.8
CCn1cc(Br)c(C(=O)Nc2sc3c(c2C(N)=O)CCCC3)n1 | 68.0* | 5.3 | 4.2 | 2.2 | -7.2 | 8.7 | 2.0 | -2.9
CCOC(=O)c1cccnc1SCC(=O)Nc1ccc(C)cc1 | -0.9 | -3.6 | 5.6 | 2.8 | 10.7 | 0.2 | · | ·
CCC(C)[C@H]1COCCS(=O)(=O)N1Cc1ccc(Cl)cc1Cl (stereo partly drawn) | 4.7 | 0.0 | 0.3 | 1.1 | -1.9 | 1.5 | · | ·
Cc1cc(OC(=O)c2cc([N+](=O)[O-])ccc2Cl)c([N+](=O)[O-])c(=O)[nH]1 | -2.2 | 1.5 | -10.0 | -4.5 | 9.7 | -0.5 | · | ·
O=C(O)C1CCN(c2ncccn2)CC1 | 81.1* | -4.7 | -1.4 | -3.1 | 3.6 | 0.1 | 1.8 | 2.2
COc1ccc2c3c([nH]c2c1)C(C)N(CCC(=O)NN)CC3 (stereo not drawn) | 63.9* | -2.1 | -3.0 | 8.5 | -5.7 | -0.3 | 4.2 | 4.2
C=CCC[C@@H](Cc1ccc(F)cc1)C(=O)OC[C@@H](Cc1c[nH]c2ccccc12)NC(=O)[C@@H](CC=C)CC(=O)N(CCO)Cc1ccccc1 | 60.4* | 1.3 | 8.6 | -3.2 | -16.7 | 16.9 | 9.3 | 12.8
CCC(C)c1ccccc1NC(=O)c1cccnc1 (stereo not drawn) | -0.9 | 0.8 | -0.5 | -2.1 | -4.3 | -0.2 | · | ·
CCOC(=O)c1c(C)[nH]c(C(=O)OC(C)C(=O)Nc2ccc(C)cc2)c1C (stereo not drawn) | 74.2* | -0.2 | 2.9 | -1.8 | · | 1.4 | -2.1 | -2.5
CC(=O)Nc1ccc(NC(=O)C2CCCN2C(=O)NCc2ccccc2)cc1 (stereo not drawn) | 87.5* | 1.0 | 1.3 | 4.3 | -7.4 | -1.2 | 1.5 | 2.6
O=C(/C=C/c1ccco1)Nc1cc(Cl)ccc1C(=O)O | 46.7 | 19.4 | -12.3 | 5.7 | 29.2 | 0.5 | · | ·
CC(=O)NN1C(=O)/C(=C\c2ccc(C)cc2)SC1=S | 3.6 | -1.1 | -9.6 | 0.3 | -6.1 | 1.0 | · | ·
Cc1cc(C)c2oc(-c3ccc(C)c(NC(=S)NC(=O)c4cccs4)c3)nc2c1 | 51.4* | 5.1 | -0.3 | 2.1 | -1.6 | 1.7 | 5.2 | -5.7
COc1ccc(S(=O)(=O)N(C)C[C@H]2Oc3ncc(C#CC4(O)CCCC4)cc3C(=O)N([C@@H](C)CO)C[C@@H]2C)cc1 | 3.2 | 1.4 | 0.7 | 1.8 | · | -2.1 | · | ·
O=C(Nc1ccccc1)c1nc[nH]c1C(=O)NCc1ccccc1 | 2.6 | 0.6 | 11.7 | -5.9 | -11.2 | 0.7 | · | ·
C=CC[C@@H](CC(=O)N[C@@H](CO)Cc1ccccc1)C(=O)NC[C@H](OC(=O)[C@@H](CC=C)Cc1ccc(F)cc1)c1ccccc1 | 2.3 | -1.7 | 0.2 | 1.1 | -8.5 | -0.7 | · | ·
CN(C(=O)COC(=O)c1ccccc1Cc1ccccc1)c1c(N)n(Cc2ccccc2)c(=O)[nH]c1=O | 88.7* | -3.1 | -1.1 | -0.9 | -0.8 | 0.5 | 0.4 | 2.9
O=C(O)c1cc(O)c2c(c1)C(=O)c1cccc(O)c1C2=O | 69.4* | -5.0 | 32.4 | 12.6 | 64.6* | 10.1 | 8.6 | 1.1
O=C(COc1ccc(Cl)cc1)Nc1ccc2oc(-c3ccncc3)nc2c1 | 0.8 | -3.1 | -1.0 | 5.4 | 6.0 | 10.2 | · | ·
SMILES | DNMT1 block | CSN inh | SUMO1-SIM PPI | STEP block | Scp1 inh | LMPTP inh | DNMT1 inh conf | Beacon interf
O=C(NCC1CCCN(Cc2cccc(C(F)(F)F)c2)C1)c1ccc(F)cc1 (stereo not drawn) | 132.1* | 1.6 | -3.0 | -1.6 | 0.2 | -1.0 | 2.3 | -0.1
O=c1cc(-c2ccccc2Cl)oc2cccc(O)c12 | 7.5 | -6.1 | 0.0 | 3.8 | 9.3 | 48.0 | · | ·
COc1ccc(NC(=O)/C=C/c2ccco2)cn1 | 19.7 | -7.6 | -11.3 | 0.8 | 10.7 | 2.0 | · | ·
COc1ccc(NC(=O)NC2(C(=O)N3CCOCC3)CCCCC2)cc1 | 53.9* | 3.4 | 5.1 | -1.0 | -9.3 | -0.2 | 0.6 | -2.8
O=c1c2ccccc2sn1-c1cccc(Cl)c1 | 1.3 | -1.3 | 17.1 | -2.3 | · | -1.2 | · | ·
O=[N+]([O-])c1ccc(-c2cc(-c3ccc(Cl)cc3)n[nH]2)cc1 | 91.0* | 4.5 | 46.9* | 0.2 | -4.1 | 6.5 | 9.1 | -1.1
COc1ccc(C2=NOC3(CC(=O)N(c4ccc(F)cc4)C3=O)C2)cc1 (stereo not drawn) | -8.3 | 1.1 | 4.4 | 0.4 | -11.4 | -0.9 | · | ·
Cc1ccc(S(=O)(=O)Nc2cc(C)cn(Cc3ccc(F)cc3)c2=O)cc1 | -6.6 | 18.5 | 0.0 | 0.4 | -11.7 | 0.6 | · | ·
Cc1ccc(CN2CCN(Cc3cnc(C)[nH]3)CC2CCO)cc1 (stereo not drawn) | -3.2 | -4.6 | 0.3 | -1.6 | -6.4 | -2.3 | · | ·
Cc1cc2c(N)cccc2nn1 | 127.3* | -29.6 | 72.5* | 75.3* | 60.3* | 93.2* | 1.3 | 0.4
CN(C)CCCN1C(=O)c2cccc3c(Br)ccc(c23)C1=O | 41.0 | 4.6 | -19.7 | 2.8 | -7.0 | 6.5 | · | ·
